Reference: the M2OR odorant receptor database
Changes are numbered by the printed parent chain.

Key:
Conditions in all cases: stereoisomer not certain
[1] = target: T1, OR5T3 (Homo sapiens) (UniProt Q8NGG3)
T1 sequence (whole entry): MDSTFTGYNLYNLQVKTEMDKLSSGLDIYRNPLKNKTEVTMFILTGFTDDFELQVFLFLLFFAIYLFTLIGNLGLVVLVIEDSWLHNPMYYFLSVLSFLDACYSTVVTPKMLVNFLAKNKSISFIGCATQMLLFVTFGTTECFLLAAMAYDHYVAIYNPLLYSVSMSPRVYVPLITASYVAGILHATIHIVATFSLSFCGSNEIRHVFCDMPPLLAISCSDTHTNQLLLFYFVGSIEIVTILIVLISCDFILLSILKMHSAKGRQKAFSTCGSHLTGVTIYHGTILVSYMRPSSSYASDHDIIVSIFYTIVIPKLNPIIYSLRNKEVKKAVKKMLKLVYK
Procedure, shortened: (§1)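 Whether a receptor–molecule pair is responsive (active) rests on the original authors' judgment that its measured signal was statistically different from baseline. Pairs without that judgment are non-responsive (inactive). Sources used varied assay methods, commonly transient luciferase assays in mammalian cell lines.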

[2] = target: T2, OR5V1 (Homo sapiens) (UniProt Q9UGF6)
T2 sequence (whole entry): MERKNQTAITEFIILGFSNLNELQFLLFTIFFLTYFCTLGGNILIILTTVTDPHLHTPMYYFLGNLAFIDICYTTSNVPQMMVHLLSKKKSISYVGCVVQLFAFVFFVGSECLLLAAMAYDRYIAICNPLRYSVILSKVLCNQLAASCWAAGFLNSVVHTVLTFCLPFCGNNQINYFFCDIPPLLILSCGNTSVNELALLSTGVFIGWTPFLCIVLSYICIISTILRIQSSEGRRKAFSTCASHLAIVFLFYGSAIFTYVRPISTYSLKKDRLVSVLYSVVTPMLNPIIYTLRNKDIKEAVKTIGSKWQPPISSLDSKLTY
Procedure, shortened: as §1

[3] = target: T3, OR5W2 (Homo sapiens) (UniProt Q8NH69)
T3 sequence (whole entry): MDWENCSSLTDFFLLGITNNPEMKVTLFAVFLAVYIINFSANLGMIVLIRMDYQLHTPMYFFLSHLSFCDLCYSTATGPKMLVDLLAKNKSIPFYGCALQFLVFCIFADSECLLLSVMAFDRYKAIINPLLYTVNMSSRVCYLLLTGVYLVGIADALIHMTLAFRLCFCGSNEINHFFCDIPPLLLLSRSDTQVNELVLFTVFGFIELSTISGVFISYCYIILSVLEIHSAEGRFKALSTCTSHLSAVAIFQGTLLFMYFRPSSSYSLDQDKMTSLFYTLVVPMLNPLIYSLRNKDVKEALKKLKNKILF
Procedure, shortened: as §1

[4] = target: T4, OR6A2 (Homo sapiens) (UniProt O95222)
T4 sequence (whole entry): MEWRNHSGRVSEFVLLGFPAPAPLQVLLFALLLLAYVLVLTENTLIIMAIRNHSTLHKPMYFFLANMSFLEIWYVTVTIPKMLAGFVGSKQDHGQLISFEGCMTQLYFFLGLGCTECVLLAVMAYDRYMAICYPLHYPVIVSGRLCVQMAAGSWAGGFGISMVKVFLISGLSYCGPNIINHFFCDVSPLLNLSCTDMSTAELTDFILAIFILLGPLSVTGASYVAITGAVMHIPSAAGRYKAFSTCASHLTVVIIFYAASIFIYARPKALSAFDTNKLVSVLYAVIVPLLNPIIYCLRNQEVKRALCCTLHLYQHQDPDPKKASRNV
Procedure, shortened: as §1

[5] = target: T5, OR6B1 (Homo sapiens) (UniProt O95007)
T5 sequence (whole entry): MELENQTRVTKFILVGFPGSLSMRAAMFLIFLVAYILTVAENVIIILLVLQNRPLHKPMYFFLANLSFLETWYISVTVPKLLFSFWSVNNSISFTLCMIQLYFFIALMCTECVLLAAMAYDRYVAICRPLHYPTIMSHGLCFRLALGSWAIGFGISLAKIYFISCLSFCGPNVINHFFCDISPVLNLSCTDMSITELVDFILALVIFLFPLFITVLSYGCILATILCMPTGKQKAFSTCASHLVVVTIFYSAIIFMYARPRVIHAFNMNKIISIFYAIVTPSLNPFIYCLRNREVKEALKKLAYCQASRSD
Procedure, shortened: as §1

[6] = target: T6, OR6B2 (Homo sapiens) (UniProt Q6IFH4)
T6 sequence (whole entry): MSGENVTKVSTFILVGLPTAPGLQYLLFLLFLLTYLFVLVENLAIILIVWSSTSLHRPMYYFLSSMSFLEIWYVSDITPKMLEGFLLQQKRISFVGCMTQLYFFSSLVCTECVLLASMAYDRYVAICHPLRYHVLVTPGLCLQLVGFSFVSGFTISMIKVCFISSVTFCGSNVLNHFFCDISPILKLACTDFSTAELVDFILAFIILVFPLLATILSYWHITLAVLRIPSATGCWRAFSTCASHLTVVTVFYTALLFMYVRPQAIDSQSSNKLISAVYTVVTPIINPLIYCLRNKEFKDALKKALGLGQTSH
Procedure, shortened: as §1

[7] = tested on: T7, OR5T2 S4G
T7 sequence (whole entry): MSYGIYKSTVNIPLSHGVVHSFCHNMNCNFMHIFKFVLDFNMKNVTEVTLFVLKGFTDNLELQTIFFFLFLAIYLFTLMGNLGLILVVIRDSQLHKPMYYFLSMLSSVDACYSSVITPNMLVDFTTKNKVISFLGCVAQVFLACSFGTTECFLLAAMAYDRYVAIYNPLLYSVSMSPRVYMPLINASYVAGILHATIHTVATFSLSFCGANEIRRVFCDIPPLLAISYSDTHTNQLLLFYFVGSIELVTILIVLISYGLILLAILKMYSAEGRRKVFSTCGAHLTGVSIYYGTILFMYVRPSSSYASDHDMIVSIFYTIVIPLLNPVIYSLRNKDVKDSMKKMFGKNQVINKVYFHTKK
Procedure, shortened: as §1

[8] = tested on: T8, OR5W2 R189C
T8 sequence (whole entry): T3 sequence (whole entry) with R189C
Procedure, shortened: as §1

[9] = tested on: T9, OR6A2 I50V
T9 sequence (whole entry): T4 sequence (whole entry) with I50V
Procedure, shortened: as §1

[10] = tested on: T10, OR6B2 R122C C179R
T10 sequence (whole entry): T6 sequence (whole entry) with R122C, C179R
Procedure, shortened: as §1

Measured: odorant receptor agonist call;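 further: active if original authors judged signal statistically different from baseline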

CC1CCCCCCCCCCCCC(=O)C1 (configuration not stated)
inactive: [1] | [2] | [3] | [4] | [5] | [6]

CC1=C(O)C(=O)C(C)O1 (configuration not stated)
inactive: all assays above

CCC1OC(=O)C(O)=C1C (configuration not stated)
inactive: all assays above

CCCCCC(=O)C(C)C(C)=O (configuration not stated)
inactive: [1] | [2] | [3] | [4] | [5] | [6]

CC(=O)c1c(C)c([N+](=O)[O-])c(C(C)(C)C)c([N+](=O)[O-])c1C
inactive: [1] | [2] | [3] | [4] | [5] | [6]

CCC1OC(C)=C(O)C1=O (configuration not stated)
inactive: all assays above

CCCCC(S)C(C)CO (configuration not stated)
inactive: [1] | [2] | [3] | [4] | [5] | [6]

CCCCCC(S)C(C)CO (configuration not stated)
inactive: [1] | [2] | [3] | [4] | [5] | [6]

CCCC(S)CCOC(C)=O (configuration not stated)
inactive: all assays above

CC(CO)CS (configuration not stated)
inactive: [1] | [2] | [3] | [4] | [5] | [6]

Cc1cnc(C)c(C)n1
inactive: all assays above

CCCCCCC=CCCC=O
inactive: all assays above

CC1=NC(C)C(C)S1 (configuration not stated)
inactive: all assays above

CC1=C(O)C(=O)OC1C (configuration not stated)
inactive: all assays above

CCC(S)C(C)CO (configuration not stated)
inactive: [1] | [2] | [3] | [4] | [5] | [6]
